# In ChEMBL document CHEMBL2321723, “Synthesis and mechanistic studies of novel spin-labeled combretastatin derivatives as potential antineoplastic agents” (Bioorg Med Chem, 2013):
# Activity calls are given as the source filed them. No cut-off for these calls is given here.
# Tests used:
# [1] = test system: HepG2; test: Cytotoxicity against human HepG2 cells after 24 hrs by MTT assay; assay type: functional, cell-based
# How it was run: (§1)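 MTT assay in RPMI 1640 with 10% fetal calf serum, 2 mM L-glutamine and […]. Log-phase cells seeded, attached 24 h at 37 °C and 5% CO₂, then treated at 0–100 μM. Compounds dissolved in DMSO (1 mg/mL stock), DMSO below 0.1% in wells. Five wells per concentration, triplicate experiments. Blank-corrected OD taken as % of untreated growth, IC50 = 50% inhibition.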
# [2] = test system: K562; test: Cytotoxicity against human K562 cells after 24 hrs by MTT assay; assay type: functional, cell-based; how it was run: as §1
# [3] = test system: HeLa; test: Cytotoxicity against human HeLa cells after 24 hrs by MTT assay; assay type: functional, cell-based; how it was run: as §1
# [4] = Cytotoxicity against human […] cells after 24 hrs by MTT assay; assay type: functional, cell-based; how it was run: as §1
# [5] = test system: HeLa; test: Cell cycle arrest in human HeLa cells assessed as accumulation in subG1 phase at 1.5 uM after 36 hrs by PI-staining based flow cytometric analysis (reference value: 0.2%); assay type: functional
# How it was run: (§2)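 HeLa cells (1 × 10⁵) exposed 36 h to 0, 0.375, 1.5 or 3 μM; washed twice in ice-cold PBS, harvested and fixed. Then RNase A (0.1 mg/mL, 37 °C, 30 min) and propidium iodide staining (30 min on ice, dark). Flow cytometry gave sub-G1, G1, S and G2 fractions, compared with untreated cultures.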
# [6] = species: Capra hircus; test: Inhibition of goat tubulin polymerization at 3 uM after 30 mins by transmission electron microscopic analysis
# How it was run: (§3)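 Microtubule protein from goat brain purified by repeated warm polymerisation and cold depolymerisation cycles with glycerol, ATP and GTP. Tubulin incubated ± compound 30 min at 37 °C in 80 mM PIPES pH 6.9, 1 mM MgCl₂, […], 30% glycerol, 1 mM GTP. Fixed in 0.5% glutaraldehyde, grids stained with uranyl acetate, viewed by TEM at 100 kV.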
# [7] = test system: HeLa; test: Induction of apoptosis in human HeLa cells at 0.375 uM after 24 hrs by FITC/AnnexinV-based flow cytometric analysis (reference value: 0.98%); assay type: functional
# [8] = species: Capra hircus; test: Inhibition of goat tubulin polymerization assessed as club shaped cytoskeleton at 3 uM after 30 mins by transmission electron microscopic analysis; how it was run: as §3
# [9] = test system: HeLa; test: Induction of apoptosis in human HeLa cells at 1.5 uM after 24 hrs by FITC/AnnexinV-based flow cytometric analysis (reference value: 0.98%); assay type: functional
# [10] = test system: HeLa; test: Induction of apoptosis in human HeLa cells assessed as late apoptotic cells at 0.375 to 3 uM after 24 hrs by FITC/AnnexinV-based flow cytometric analysis (reference value: 0.81%); assay type: functional
# [11] = test system: HeLa; test: Cell cycle arrest in human HeLa cells assessed as accumulation in G1 phase at 1.5 uM after 36 hrs by PI-staining based flow cytometric analysis (reference value: 47.36%); assay type: functional; how it was run: as §2
# [12] = test system: HeLa; test: Cell cycle arrest in human HeLa cells assessed as accumulation in G1 phase at 0.375 uM after 36 hrs by PI-staining based flow cytometric analysis (reference value: 47.36%); assay type: functional; how it was run: as §2
# [13] = test system: HeLa; test: Cell cycle arrest in human HeLa cells assessed as accumulation in G1 phase at 3 uM after 36 hrs by PI-staining based flow cytometric analysis (reference value: 47.36%); assay type: functional; how it was run: as §2
# [14] = test system: HeLa; test: Cell cycle arrest in human HeLa cells assessed as decrease in G2 phase after 36 hrs by PI-staining based flow cytometric analysis; assay type: functional; how it was run: as §2
# [15] = test system: HeLa; test: Cell cycle arrest in human HeLa cells assessed as accumulation in subG1 phase after 36 hrs by PI-staining based flow cytometric analysis; assay type: functional; how it was run: as §2
# [16] = test system: HeLa; test: Cell cycle arrest in human HeLa cells assessed as accumulation in G1 phase after 36 hrs by PI-staining based flow cytometric analysis; assay type: functional; how it was run: as §2
# [17] = test system: HeLa; test: Induction of apoptosis in human HeLa cells assessed as early apoptotic cells at 0.375 to 3 uM after 24 hrs by FITC/AnnexinV-based flow cytometric analysis (reference value: 0.17%); assay type: functional
# [18] = test system: HeLa; test: Induction of apoptosis in human HeLa cells at 3 uM after 24 hrs by FITC/AnnexinV-based flow cytometric analysis (reference value: 0.98%); assay type: functional
# [19] = test system: HeLa; test: Cell cycle arrest in human HeLa cells assessed as decrease in S phase after 36 hrs by PI-staining based flow cytometric analysis; assay type: functional; how it was run: as §2
# [20] = test system: HeLa; test: Cell cycle arrest in human HeLa cells assessed as accumulation in subG1 phase at 3 uM after 36 hrs by PI-staining based flow cytometric analysis (reference value: 0.2%); assay type: functional; how it was run: as §2
# [21] = test system: HeLa; test: Cell cycle arrest in human HeLa cells assessed as accumulation in subG1 phase at 0.375 uM after 36 hrs by PI-staining based flow cytometric analysis (reference value: 0.2%); assay type: functional; how it was run: as §2
Compound,IC50 ([1]; hepg2) [µM],IC50 ([2]; k562) [µM],IC50 ([3]; hela) [µM],IC50 [4] [µM],other results
COc1cc([C@@H]2c3cc4c(cc3[C@@H](O[C@@H]3O[C@@H]5CO[C@@H](C)O[C@H]5[C@H](O)[C@H]3O)[C@H]3COC(=O)[C@H]23)OCO4)cc(OC)c1O [ETOPOSIDE],–,–,–,–,"IC50 ([1]; Homo sapiens, HepG2, 24 h): 104 µM; IC50 ([2]; Homo sapiens, K562, 24 h): 2.85 µM; IC50 ([3]; Homo sapiens, HeLa, 24 h): 17.7 µM; IC50 ([4]; Homo sapiens, 24 h): 26.9 µM"
COc1ccc(/C=C\c2cc(OC)c(OC)c(OC)c2)cc1NC(=O)C1=CC(C)(C)N([O])C1(C)C,38.8,> 100,42.3,> 100,–
COc1ccc(/C=C\c2cc(OC)c(OC)c(OC)c2)cc1NC(=O)CNC(=O)OC1CC(C)(C)N([O])C(C)(C)C1,0.98,1.09,0.41,0.39,Activity [5]: 16.71%; inhibition [6]: Active; Activity [7]: 43.99%; inhibition [8]: Active; Activity [9]: 55.75%; Activity [10]: 13.96%; Activity [11]: 85.82%; Activity [12]: 32.85%; Activity [13]: 96.25%; Activity [14]: Dose-dependent effect; Activity [15]: Dose-dependent effect; Activity [16]: Dose-dependent effect; Activity [17]: 52.6%; Activity [18]: 66.54%; Activity [19]: Dose-dependent effect; Activity [20]: 32.42%; Activity [21]: 1.14%
COc1ccc(/C=C\c2cc(OC)c(OC)c(OC)c2)cc1NC(=O)C1CC(C)(C)N([O])C1(C)C (stereo not drawn),25,10.4,7.6,4.93,–
COc1ccc(/C=C\c2cc(OC)c(OC)c(OC)c2)cc1NC(=O)[C@H](Cc1c[nH]c2ccccc12)NC(=O)OC1CC(C)(C)N([O])C(C)(C)C1,2.27,0.56,2.08,3.55,–
COc1ccc(/C=C\c2cc(OC)c(OC)c(OC)c2)cc1NC(=O)[C@H](CCSC)NC(=O)OC1CC(C)(C)N([O])C(C)(C)C1,2.05,4.15,1.16,1.68,–
COc1ccc(/C=C\c2cc(OC)c(OC)c(OC)c2)cc1NC(=O)C1=CC(C)(C)N([O])C(C)(C)C1,10.7,15.6,8.57,6.21,–
COc1ccc(/C=C\c2cc(OC)c(OC)c(OC)c2)cc1NC(=O)[C@@H](NC(=O)OC1CC(C)(C)N([O])C(C)(C)C1)C(C)C,1.05,12,0.15,0.43,–
COc1ccc(/C=C\c2cc(OC)c(OC)c(OC)c2)cc1NC(=O)[C@@H]1CCCN1C(=O)OC1CC(C)(C)N([O])C(C)(C)C1,4.48,5.53,3.39,4.71,–
COc1ccc(/C=C\c2cc(OC)c(OC)c(OC)c2)cc1NC(=O)C1CC(C)(C)N([O])C(C)(C)C1,51.2,16.9,59.2,42.5,–
COc1ccc(/C=C\c2cc(OC)c(OC)c(OC)c2)cc1N,–,–,–,–,"IC50 ([1]; Homo sapiens, HepG2, 24 h): 0.028 µM; IC50 ([2]; Homo sapiens, K562, 24 h): 0.12 µM; IC50 ([3]; Homo sapiens, HeLa, 24 h): 0.403 µM; IC50 ([4]; Homo sapiens, 24 h): 0.014 µM"
COc1ccc(/C=C\c2cc(OC)c(OC)c(OC)c2)cc1NC(=O)[C@H](Cc1ccccc1)NC(=O)OC1CC(C)(C)N([O])C(C)(C)C1,0.28,5.8,8.37,6.33,–
CC[C@H](C)[C@H](NC(=O)OC1CC(C)(C)N([O])C(C)(C)C1)C(=O)Nc1cc(/C=C\c2cc(OC)c(OC)c(OC)c2)ccc1OC,2.19,18.8,2.33,3.07,–
COc1ccc(/C=C\c2cc(OC)c(OC)c(OC)c2)cc1NC(=O)[C@H](C)NC(=O)OC1CC(C)(C)N([O])C(C)(C)C1,0.73,1.56,0.39,0.96,–
